# According to ChEMBL document CHEMBL4396943, “The tetrahydroxanthone-dimer phomoxanthone A is a strong inducer of apoptosis in cisplatin-resistant solid cancer cells” (Bioorg Med Chem, 2019):
# Calls of active or inactive are those of the source. The calls are words filed in the database; no cut-off is given here.
# How the values were obtained:
# [1] = tested on: J82; assay: Induction of apoptosis in human J82 cells assessed as depolarization of mitochondrial membrane potential at 5 to 10 uM incubated for 2 hrs by hoechst 33342 staining based fluorescence microscopy; assay type: functional
# In short: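 J82 cells treated 2 h with PXA, then labelled 20 min with TMRE plus Hoechst 33342. ΔΨm read by high-content fluorescence imaging. Untreated medium and 20 µM CCCP served as controls.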
# [2] = tested on: A2780; assay: Induction of apoptosis in human A2780 cells assessed as depolarization of mitochondrial membrane potential at 1 uM incubated for 1 hr by TMRE staining based flow cytometry; assay type: functional
# In short: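 Cells seeded overnight; medium switched to FBS-free just before treatment to avoid TMRE ester cleavage. Exposure 1 h, 2 h or 24 h, then TMRE staining for 20 min. Cells trypsinized, centrifuged at 4 °C and read by flow cytometry. Medium as negative control, 20 µM CCCP as positive control. […]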
# [3] = tested on: J82; assay: Cell cycle arrest in cisplatin resistant human J82 cells assessed as accumulation at G1 phase at 5 uM incubated for 24 hrs by propidium iodide staining based flow cytometry (reference value: 78.1%); assay type: functional
# In short: (§1)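 After 24 h exposure, cells washed in ice-cold PBS. About 2 million cells fixed in cold 70% ethanol at −20 °C for at least 24 h. Stained with 0.1% Triton X-100, 200 µg/ml RNase A and 20 µg/ml propidium iodide in PBS, 15 min at 37 °C in the dark. DNA content read by flow cytometry with doublet discrimination. Medium as untreated control, paclitaxel as G2/M control. Three independent experiments.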
# [4] = tested on: A2780cisR; assay: Antiproliferative activity against human A2780cisR cells assessed as reduction in cell viability incubated for 72 hrs by MTT assay; assay type: functional, cell-based
# In short: (§2)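 Cells seeded overnight in 96-well plates, then exposed to increasing concentrations (compound dissolved in DMSO, diluted in medium) for the stated time. MTT (5 mg/ml in PBS) added for 15 min, formazan dissolved in DMSO, absorbance read at 544 nm minus 690 nm background. IC50 = concentration giving 50% signal decrease. At least three independent experiments in triplicate.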
# [5] = tested on: J82; assay: Induction of apoptosis in cisplatin resistant human J82 cells assessed as mitochondrial membrane potential at 1 uM incubated for 2 hrs by hoechst 33342 staining based fluorescence microscopy; assay type: functional, cell-based
# In short: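 J82CisR cells exposed 2 h, then labelled with TMRE and Hoechst 33342 for 20 min. TMRE signal imaged on a high-content fluorescence imaging platform. Untreated medium control and 20 µM CCCP positive control.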
# [6] = tested on: A2780cisR; assay: Cell cycle arrest in human A2780cisR cells assessed as accumulation at G1 phase at 10 uM incubated for 24 hrs by propidium iodide staining based flow cytometry (reference value: 68.7%); assay type: functional; in short: as §1
# [7] = tested on: A2780; assay: Cell cycle arrest in human A2780 cells assessed as accumulation at G1 phase at 1 uM incubated for 24 hrs by propidium iodide staining based flow cytometry (reference value: 61.8%); assay type: functional; in short: as §1
# [8] = tested on: J82; assay: Cell cycle arrest in human J82 cells assessed as accumulation at G1 phase at 1 uM incubated for 24 hrs by propidium iodide staining based flow cytometry (reference value: 69.6%); assay type: functional; in short: as §1
# [9] = tested on: A2780cisR; assay: Cell cycle arrest in human A2780cisR cells assessed as accumulation at G1 phase at 5 uM incubated for 24 hrs by propidium iodide staining based flow cytometry (reference value: 68.7%); assay type: functional; in short: as §1
# [10] = tested on: A2780; assay: Cell cycle arrest in human A2780 cells assessed as accumulation at G1 phase at 5 uM incubated for 24 hrs by propidium iodide staining based flow cytometry (reference value: 61.8%); assay type: functional; in short: as §1
# [11] = tested on: CAL-27; assay: Potency index, ratio of cisplatin IC50 to compound IC50 for antiproliferative activity in human CAL27 cells assessed as reduction in cell viability incubated for 72 hrs by MTT assay; assay type: functional
# In short: (§3)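 Cells seeded in 96-well plates overnight, exposed 72 h to increasing concentrations. MTT (5 mg/ml) added for 15 min, formazan dissolved in DMSO, absorbance read at 544 nm with 690 nm background subtracted. IC50 is the concentration reducing signal by 50%. Three independent experiments in triplicate. CisR sublines made by weekly intermittent cisplatin exposure for 24–30 weeks.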
# [12] = tested on: A2780; assay: Induction of apoptosis in human A2780 cells assessed as depolarization of mitochondrial membrane potential at 1 uM incubated for 2 hrs by TMRE staining based flow cytometry; assay type: functional
# In short: (§4)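 Cells seeded overnight; complete medium swapped for FBS-free medium just before treatment to avoid TMRE ester cleavage. Exposure to PXA for 1 h, 2 h or 24 h. TMRE staining 20 min, cells collected by trypsinisation, ΔΨm read by flow cytometry. Medium served as negative control, 20 µM CCCP as positive control. Mean ± SEM reported.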
# [13] = tested on: A2780cisR; assay: Cell cycle arrest in human A2780cisR cells assessed as accumulation at G1 phase incubated for 24 hrs by propidium iodide staining based flow cytometry; assay type: functional; in short: as §1
# [14] = tested on: A2780; assay: Induction of apoptosis in human A2780 cells assessed as plasma membrane damage at 1 to 10 uM incubated for 24 hrs by propidium iodide staining based flow cytometry; assay type: functional, cell-based
# In short: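 Cells exposed to PXA for 24 h, trypsinised, pelleted at 4 °C, stained with 100 µg/ml propidium iodide, diluted in sheath fluid and read by flow cytometry. Positive control was 0.2% Triton X-100 (20 min). Three experiments, mean ± SEM.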
# [15] = tested on: A2780; assay: Induction of apoptosis in human A2780 cells assessed as accumulation in subG1 phase incubated for 24 hrs by propidium iodide staining based flow cytometry (reference value: 10%); assay type: functional
# In short: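 Cells plated in 24-well plates (about 100,000/well) for one day, then treated 24 h. Where used, caspase inhibitor Q-VD-OPh (20 µM) was added 1 h before. Cells lysed in hypotonic buffer (0.1% sodium citrate, 0.1% Triton X-100, 100 µg/ml propidium iodide) overnight at 4 °C in the dark. Sub-G1 fraction read by flow cytometry. Medium control, cisplatin positive control.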
# [16] = tested on: A2780cisR; assay: Induction of apoptosis in human A2780cisR cells assessed as depolarization of mitochondrial membrane potential at 1 uM incubated for 1 hr by TMRE staining based flow cytometry; assay type: functional; in short: as §4
# [17] = tested on: A2780; assay: Induction of apoptosis in human A2780 cells assessed as increase in caspase 3 cleavage at 5 uM incubated for 24 hrs by proteome profiler analysis; assay type: functional, cell-based
# In short: (§5)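 A2780 and A2780CisR cells treated 24 h with 5 µM PXA; apoptosis-related proteins profiled with a human apoptosis antibody array following kit instructions.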
# [18] = tested on: A2780cisR; assay: Induction of apoptosis in human A2780cisR cells assessed as increase in caspase 3 cleavage at 5 uM incubated for 24 hrs by proteome profiler analysis; assay type: functional, cell-based; in short: as §5
# [19] = species: Homo sapiens; assay: Ratio of IC50 for induction of mitochondrial membrane depolarization in cisplatin resistant human J82 cells to IC50 for induction of mitochondrial membrane depolarization in human A2780cisR cells after 2 hrs by TMRE staining based flow cytometry; assay type: functional, cell-based; in short: as §4
# [20] = tested on: MDA-MB-231; assay: Antiproliferative activity against human MDA-MB-231 cells assessed as reduction in cell viability incubated for 72 hrs by MTT assay; assay type: functional, cell-based; conditions: MDA-MB-231, 72 h; in short: as §2
# [21] = tested on: K562; assay: Potency index, ratio of cisplatin IC50 to compound IC50 for antiproliferative activity in human K562 cells assessed as reduction in cell viability incubated for 72 hrs by MTT assay; assay type: functional; in short: as §3
# [22] = tested on: A2780; assay: Cell cycle arrest in human A2780 cells assessed as accumulation at G1 phase incubated for 24 hrs by propidium iodide staining based flow cytometry; assay type: functional; in short: as §1
smiles,measurement,setting,value
CC(=O)OC[C@]12Oc3c(-c4ccc(O)c5c4O[C@@]4(COC(C)=O)C(=C(O)C[C@@H](C)[C@H]4OC(C)=O)C5=O)ccc(O)c3C(=O)C1=C(O)C[C@@H](C)[C@H]2OC(C)=O [PHOMOXANTHONE A],Activity,[1],100%
same,Activity,[2],73%
same,Activity,[3],79.3%
same,IC50,[4]; read-out: IC50,1370 to 1380 nM
same,IC50,[4]; read-out: pIC50 (converted),1380 nM
same,Activity,[5],inactive
same,Activity,[6],81.1%
same,Activity,[7],63.3%
same,Activity,[8],65%
same,Activity,[9],83.3%
same,Activity,[10],75.9%
same,Ratio IC50,[11],2 - 10
same,Activity,[12],50%
same,Activity,[13],Dose-dependent effect
same,Activity,[14],inactive
same,Activity,[15],70%
same,Activity,[16],73%
same,Activity,[17],Active
same,Activity,[18],Active
same,Ratio IC50,[19],3
same,IC50,[20],3.7 µM
same,Ratio IC50,[21],5
same,Activity,[22],Dose-dependent effect
